Results reported in ChEMBL document CHEMBL1122081, “2-(Aminomethyl)phenols, a new class of saluretic agents. 4. Effects of oxygen and/or nitrogen substitution” (J Med Chem, 1982).

How the values were obtained:
Settings in all cases: in vivo
Canis familiaris [1] = assay: Saluretic property was estimated by the excretion of Na+ in dog administered intravenously; microequiv of Na+/min at 5 mg/kg iv stat, 100-249; assay type: ADME, organism-based, Canis lupus familiaris; design: dose 5 mg/kg, route intravenous
How it was run: (§1)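 Dogs of 15-20 kg were given a single stat intravenous dose of 5 mg/kg and Na+ excretion was measured in microequiv/min. The score is the average of two dogs, or three where designated.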

Rattus norvegicus [2] = assay: Saluretic property was estimated by the excretion of Na+ in rat administered orally; microequiv of Na+ at 50 mg/kg […]; assay type: ADME, organism-based; design: dose 50 mg/kg
How it was run: (§2)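 Rats dosed orally; urinary Na+ excretion (microequiv) scored per dose level. Each score is the geometric mean of three animals per cage, with three cages per dose.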

Rattus norvegicus [3] = assay: Saluretic property was estimated by the excretion of Na+ in rat administered orally; microequiv of Na+ at 81 mg/kg […]; assay type: ADME, organism-based; design: dose 81 mg/kg; how it was run: as §2
Rattus norvegicus [4] = assay: Saluretic property (excretion of Na+ in rat after PO dosing); assay type: ADME, organism-based; how it was run: as §2
Rattus norvegicus [5] = species on record: Rattus norvegicus; assay: Saluretic property (excretion of Na+ in rat); assay type: ADME, organism-based; how it was run: as §2
Canis familiaris [6] = assay: Saluretic property was estimated by the excretion of Na+ in dog administered intravenously; microequiv of Na+/min at 5 mg/kg iv stat, 0-99; assay type: ADME, organism-based, Canis lupus familiaris; design: dose 5 mg/kg, route intravenous; how it was run: as §1
Rattus norvegicus [7] = assay: Saluretic property was estimated by the excretion of Na+ in rat administered orally; microequiv of Na+ at 16.5 mg/kg […]; assay type: ADME, organism-based; design: dose 16.5 mg/kg; how it was run: as §2
Rattus norvegicus [8] = assay: Saluretic property was estimated by the excretion of Na+ in rat administered orally; microequiv of Na+ at 5 mg/kg […]; assay type: ADME, organism-based; design: dose 5 mg/kg; how it was run: as §2
Canis familiaris [9] = assay: Saluretic property was estimated by the excretion of Na+ in dog administered intravenously; microequiv of Na+/min at 5 mg/kg iv stat, 250-399; assay type: ADME, organism-based, Canis lupus familiaris; design: dose 5 mg/kg, route intravenous; how it was run: as §1
Canis familiaris [10] = assay: Saluretic property was estimated by the excretion of Na+ in dog administered intravenously; microequiv of Na+/min at 5 mg/kg iv stat, >900; assay type: ADME, organism-based, Canis lupus familiaris; design: dose 5 mg/kg, route intravenous; how it was run: as §1
Rattus norvegicus [11] = assay: Saluretic property was estimated by the excretion of Na+ in rat administered orally; microequiv of Na+ at 1 mg/kg […]; assay type: ADME, organism-based; design: dose 1 mg/kg; how it was run: as §2
Canis familiaris [12] = assay: Saluretic property was estimated by the excretion of Na+ in dog administered intravenously; microequiv of Na+/min at 5 mg/kg iv stat, 800-899; assay type: ADME, organism-based, Canis lupus familiaris; design: dose 5 mg/kg, route intravenous; how it was run: as §1
Canis familiaris [13] = assay: Saluretic property was estimated by the excretion of Na+ in dog administered intravenously; microequiv of Na+/min at 5 mg/kg iv stat, 400-599; assay type: ADME, organism-based, Canis lupus familiaris; design: dose 5 mg/kg, route intravenous; how it was run: as §1
Canis familiaris [14] = assay: Saluretic property was estimated by the excretion of Na+ in dog administered intravenously; microequiv of Na+/min at 5 mg/kg iv stat, […]; assay type: ADME, organism-based, Canis lupus familiaris; design: dose 5 mg/kg, route intravenous; how it was run: as §1
Canis familiaris [15] = assay: Saluretic property was estimated by the excretion of Na+ in dog administered intravenously; microequiv of Na+/min at 5 mg/kg iv stat, 600-799; assay type: ADME, organism-based, Canis lupus familiaris; design: dose 5 mg/kg, route intravenous; how it was run: as §1

Row | Saluretic potency (Rattus norvegicus [4]) | Saluretic potency (Rattus norvegicus [5]) | Saluretic potency (Canis familiaris [6]) | Saluretic potency (Rattus norvegicus [7]) | SMILES | other results
1 | – | – | – | – | CCOC(=O)COc1c(I)cc(C(C)(C)C)cc1CN.Cl | Saluretic potency (Canis familiaris [1]): 100 u equiv min-1; Saluretic potency (Rattus norvegicus [2]): < 0.2 u equiv; Saluretic potency (Rattus norvegicus [3]): < 0.3 u equiv
2 | < 0.2 u equiv | < 0.3 u equiv | – | – | CC(C)(C)OC(=O)NCc1cc(C(C)(C)C)cc(I)c1O | –
3 | < 0.2 u equiv | < 0.3 u equiv | – | – | Oc1c(Cl)cc(Cl)c(Cl)c1CN1CCOCC1 | Saluretic potency (Canis familiaris [1]): 100 u equiv min-1
4 | < 0.2 u equiv | < 0.3 u equiv | 0 u equiv min-1 | – | CC(C)(C)c1cc(Cl)c(O)c(C[n+]2ccccc2)c1.[Cl-] | –
5 | < 0.2 u equiv | < 0.3 u equiv | 0 u equiv min-1 | – | CC(C)(C)c1cc(Cl)c2c(c1)CNCCO2.Cl | –
6 | 1.8 u equiv | 2.4 u equiv | – | 0.6 u equiv | CN(C)S(=O)(=O)Oc1c(I)cc(C(C)(C)C)cc1CN.Cl | Saluretic potency (Rattus norvegicus [8]): 0.4 u equiv
7 | < 0.2 u equiv min-1 | < 0.3 u equiv | – | – | NCC(=O)NCc1c(O)c(Cl)cc(Cl)c1Cl | Saluretic potency (Canis familiaris [1]): 100 u equiv min-1
8 | < 0.2 u equiv | < 0.3 u equiv | – | – | CN(Cc1c(O)c(Cl)cc(Cl)c1Cl)CC1CCCO1 (centres undefined) | Saluretic potency (Canis familiaris [9]): 250 u equiv min-1
9 | < 0.2 u equiv | < 0.3 u equiv | – | – | CC(C)(C)c1cc(Cl)c(O)c(/C=N/N=C(/N)S)c1 | Saluretic potency (Canis familiaris [1]): 100 u equiv min-1
10 | 3.9 u equiv | – | – | 4.2 u equiv | CC(C)(C)c1cc(I)c(O)c(CN)c1.Cl | Saluretic potency (Canis familiaris [10]): > 900 u equiv min-1; Saluretic potency (Rattus norvegicus [11]): 2.1 u equiv; Saluretic potency (Rattus norvegicus [8]): 3.6 u equiv
11 | < 0.2 u equiv | < 0.3 u equiv | 0 u equiv min-1 | – | CC(C)(C)c1cc(Cl)c(O)c(CNS(N)(=O)=O)c1 | –
12 | 2.4 u equiv | 2.9 u equiv | – | 1.4 u equiv | Cl.NCc1c(O)c(Cl)cc(Cl)c1Cl | Saluretic potency (Canis familiaris [12]): 800 u equiv min-1; Saluretic potency (Rattus norvegicus [8]): 0.5 u equiv
13 | < 0.2 u equiv | < 0.3 u equiv | – | – | CC(C)(C)c1cc(I)c(OCC(N)=O)c(CN)c1.Cl | Saluretic potency (Canis familiaris [1]): 100 u equiv min-1
14 | < 0.2 u equiv | < 0.3 u equiv | – | – | O=C(NCc1c(O)c(Cl)cc(Cl)c1Cl)C(Cl)(Cl)Cl | Saluretic potency (Canis familiaris [9]): 400 u equiv min-1
15 | < 0.2 u equiv | < 0.3 u equiv | 0 u equiv min-1 | – | O=CNCc1c(O)c(Cl)cc(Cl)c1Cl | –
16 | 1.8 u equiv | 2.4 u equiv | – | 0.6 u equiv | CC(C)(C)c1cc(I)c(OS(=O)(=O)c2ccccc2)c(CN)c1.Cl | Saluretic potency (Rattus norvegicus [8]): 0.4 u equiv
17 | < 0.2 u equiv | < 0.3 u equiv | – | – | CC(C)(C)c1cc(I)c(O)c(CNC2CCCCC2)c1.Cl | –
18 | 1.2 u equiv | 1.5 u equiv | 0 u equiv min-1 | 0.5 u equiv | O=C(CCl)NCc1c(O)c(Cl)cc(Cl)c1Cl | Saluretic potency (Rattus norvegicus [8]): 0.3 u equiv
19 | 1.8 u equiv | 2.4 u equiv | – | 0.6 u equiv | O=C(NCc1c(O)c(Cl)cc(Cl)c1Cl)C(F)(F)F | Saluretic potency (Rattus norvegicus [8]): 0.4 u equiv
20 | < 0.2 u equiv | < 0.3 u equiv | 0 u equiv min-1 | – | CCN(CC)C(=O)COc1c(I)cc(C(C)(C)C)cc1CN.Cl | –
21 | < 0.2 u equiv | < 0.3 u equiv | – | – | CC(C)(C)c1cc(Cl)c2c(c1)CNC(=O)CO2 | –

Row | Saluretic potency (Rattus norvegicus [4]) | Saluretic potency (Rattus norvegicus [5]) | Saluretic potency (Canis familiaris [6]) | Saluretic potency (Rattus norvegicus [7]) | SMILES | other results
22 | 3.9 u equiv | – | – | 4.2 u equiv | CC(C)(C)c1cc(Cl)c(O)c(CN)c1.Cl | Saluretic potency (Canis familiaris [10]): > 900 u equiv min-1; Saluretic potency (Rattus norvegicus [11]): 2.1 u equiv; Saluretic potency (Rattus norvegicus [8]): 3.6 u equiv
23 | < 0.2 u equiv | < 0.3 u equiv | 0 u equiv min-1 | – | COc1c(I)cc(C(C)(C)C)cc1CN.Cl | –
24 | < 0.2 u equiv | < 0.3 u equiv | 0 u equiv min-1 | – | COc1c(Cl)cc(Cl)c(Cl)c1CN.Cl | –
25 | 1.2 u equiv | 1.5 u equiv | – | 0.5 u equiv | CC(C)(C)c1cc(I)c(O)c(CNS(=O)(=O)O)c1 | Saluretic potency (Rattus norvegicus [8]): 0.3 u equiv
26 | – | – | 0 u equiv min-1 | – | CC(C)(C)c1cc(Cl)c(O)c(C[n+]2ccc(N)cc2)c1.[Cl-] | –
27 | 1.2 u equiv | 1.5 u equiv | 0 u equiv min-1 | 0.5 u equiv | CC(C)(C)c1cc(I)c(O)c(CNCCN)c1.Cl | Saluretic potency (Rattus norvegicus [8]): 0.3 u equiv
28 | < 0.2 u equiv | < 0.3 u equiv | 0 u equiv min-1 | – | CC(C)(C)c1cc(I)c(O)c(CNC(N)=O)c1 | –
29 | < 0.2 u equiv | < 0.3 u equiv | – | – | CC(C)(C)c1cc(Cl)c(O)c(/C=N/N=C(N)N)c1 | Saluretic potency (Canis familiaris [1]): 100 u equiv min-1
30 | < 0.2 u equiv | < 0.3 u equiv | – | – | CC(C)(C)c1cc(I)c(O)c(Cn2cnnn2)c1 | Saluretic potency (Canis familiaris [1]): 100 u equiv min-1
31 | 2.4 u equiv | 2.9 u equiv | – | 1.4 u equiv | CCNS(=O)(=O)Oc1c(I)cc(C(C)(C)C)cc1CN.Cl | Saluretic potency (Rattus norvegicus [8]): 0.5 u equiv; Saluretic potency (Canis familiaris [13]): 400 u equiv min-1
32 | 3.6 u equiv | – | – | 3.3 u equiv | CNCc1cc(C(C)(C)C)cc(I)c1O | Saluretic potency (Canis familiaris [14]): 250 u equiv min-1; Saluretic potency (Rattus norvegicus [11]): 0.7 u equiv; Saluretic potency (Rattus norvegicus [8]): 2.6 u equiv
33 | < 0.2 u equiv | < 0.3 u equiv | – | – | CC(C)(C)c1cc(I)c(O)c(CN=C(N)N)c1 | –
34 | 0.7 u equiv | 0.9 u equiv | – | 0.4 u equiv | CC(C)(C)c1cc(I)c2c(c1)CNC(=O)O2 | –
35 | 2.4 u equiv | 2.9 u equiv | – | 1.4 u equiv | CC(C)(C)c1cc(I)c(OS(=O)(=O)O)c(CN)c1 | Saluretic potency (Rattus norvegicus [8]): 0.5 u equiv
36 | 3.3 u equiv | – | – | 2.7 u equiv | CCCCNCc1cc(C(C)(C)C)cc(I)c1O.Cl | Saluretic potency (Canis familiaris [15]): 600 u equiv min-1; Saluretic potency (Rattus norvegicus [8]): 1.4 u equiv
37 | < 0.2 u equiv | < 0.3 u equiv | – | – | CC(C)(C)c1cc(I)c(OS(C)(=O)=O)c(CN)c1.Cl | –
38 | 3.3 u equiv | – | 0 u equiv min-1 | 2.7 u equiv | CN(C)Cc1cc(C(C)(C)C)cc(I)c1O | Saluretic potency (Rattus norvegicus [8]): 1.4 u equiv
39 | < 0.2 u equiv | < 0.3 u equiv | – | – | CC(C)(C)c1cc(I)c(O)c(CNC2=NCCC2)c1.Cl | –
40 | < 0.2 u equiv | < 0.3 u equiv | – | – | CC(C)(C)c1cc(I)c2c(c1)CNS(=O)(=O)O2 | –
41 | < 0.2 u equiv | < 0.3 u equiv | 0 u equiv min-1 | – | Oc1c(Cl)cc(Cl)c(Cl)c1CN1CCCCC1 | –

Row | SMILES | Saluretic potency (Rattus norvegicus [4]) | Saluretic potency (Rattus norvegicus [5]) | Saluretic potency (Canis familiaris [6]) | Saluretic potency (Rattus norvegicus [7]) | other results
42 | COc1c(I)cc(C(C)(C)C)cc1C[N+](C)(C)C.[I-] | – | – | 0 u equiv min-1 | – | –
43 | CC(C)(C)c1cc(I)c(O)c(CNC2=NCCN2)c1 | < 0.2 u equiv | < 0.3 u equiv | 0 u equiv min-1 | – | –
44 | CC(C)(C)c1cc(I)c(O)c(C[N+](C)(C)C)c1.[I-] | 0.2 u equiv | < 0.3 u equiv | 0 u equiv min-1 | – | –
45 | CC(C)(C)c1cc(I)c(O)c(CNC2=NCCO2)c1 | < 0.2 u equiv | < 0.3 u equiv | – | – | –
46 | CN1CCN(Cc2cc(C(C)(C)C)cc(Cl)c2O)CC1.Cl | < 0.2 u equiv | < 0.3 u equiv | 0 u equiv min-1 | – | –
47 | CC(C)(C)c1cc(I)c(O)c(CNC2=NCCS2)c1 | < 0.2 u equiv | < 0.3 u equiv | – | – | –
